The source made the active and inactive calls. The calls are words filed in the database; no cut-off is given here.

For data set [1], the target named is T1, Sodium- and chloride-dependent glycine transporter 1 (Rattus norvegicus) (UniProt P28572).
T1 sequence (whole entry): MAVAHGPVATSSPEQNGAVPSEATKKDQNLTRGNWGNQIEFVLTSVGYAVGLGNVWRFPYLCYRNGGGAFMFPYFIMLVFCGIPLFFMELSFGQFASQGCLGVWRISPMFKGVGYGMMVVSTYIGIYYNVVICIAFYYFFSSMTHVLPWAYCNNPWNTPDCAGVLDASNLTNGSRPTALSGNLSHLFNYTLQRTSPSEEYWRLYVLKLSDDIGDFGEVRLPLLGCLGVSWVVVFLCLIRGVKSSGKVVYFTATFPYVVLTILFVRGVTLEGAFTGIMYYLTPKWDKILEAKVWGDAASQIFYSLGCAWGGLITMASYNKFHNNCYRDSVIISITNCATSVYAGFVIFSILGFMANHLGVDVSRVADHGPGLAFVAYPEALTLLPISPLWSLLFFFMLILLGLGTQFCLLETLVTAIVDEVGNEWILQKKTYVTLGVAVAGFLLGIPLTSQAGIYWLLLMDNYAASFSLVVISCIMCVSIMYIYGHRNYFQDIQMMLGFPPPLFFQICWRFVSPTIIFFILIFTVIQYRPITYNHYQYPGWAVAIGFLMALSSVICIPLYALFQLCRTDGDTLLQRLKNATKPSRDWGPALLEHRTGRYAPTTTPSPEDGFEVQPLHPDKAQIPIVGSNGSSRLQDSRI
In words: Binding affinity to GlyT1 in rat brain striatum at 0.03 to 0.04 nM preincubated for 20 mins in binding buffer before compound addition measured after 30 mins by autoradiography in presence of 1 mM GlyT1 substrate glycine relative to control. Type of data set: tissue-based. As to conditions: tested as the 125I-labelled form.

In data set [2] the target is T1, Sodium- and chloride-dependent glycine transporter 1 (Rattus norvegicus). The data set is described as follows: Binding affinity to GlyT1 in rat brain thalamus at 0.03 to 0.04 nM preincubated for 20 mins in binding buffer before compound addition measured after 30 mins by autoradiography in presence of 0.01 mM GlyT1 inhibitor ALX5407 relative to control. As to conditions: tested as the 125I-labelled form. It counts as tissue-based.

In data set [3] the test system is Mus musculus. In words: In vivo binding affinity to GlyT1 in ddY mouse brain cerebellum at 200 kBq, iv after 60 mins by autoradiography relative to control. It counts as functional, organism-based. The note with it: tested as the 125I-labelled form. In a few lines:
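Ex vivo autoradiography in mice given 200 kBq [125I]tracer i.v. and killed at 60 min. Brains were removed, frozen on dry ice and cut into 20 µm sagittal cryosections, which were exposed to an imaging plate for 7 days. Regional signal was quantified as PSL/mm² (n = 5) and compared to control by Kruskal–Wallis with Dunn's post-test.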

Data set [4] addresses T1, Sodium- and chloride-dependent glycine transporter 1 (Rattus norvegicus). In words: Binding affinity to GlyT1 in rat brain medullary region at 0.03 to 0.04 nM preincubated for 20 mins in binding buffer before compound addition measured after 30 mins by autoradiography in presence of 0.01 mM GlyT1 inhibitor HPCP relative to control. It counts as tissue-based. The note with it: tested as the 125I-labelled form. In a few lines:
(§1)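 Rat brain sagittal sections (20 µm) preincubated 20 min at 25 °C in Tris-HCl buffer pH 7.5 (NaCl, KCl, MgCl2, CaCl2), then 30 min at 25 °C with [125I] tracer (100 kBq, 0.03–0.04 nM) plus competitor (10 µM; glycine 1 or 10 mM). Cold washes, imaging plate 3 days, ROI PSL minus background per mm². % control from ≥triplicate slices, three rats.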

Data set [5] has the same target. In words: Binding affinity to GlyT1 in rat brain medullary region at 0.03 to 0.04 nM preincubated for 20 mins in binding buffer before compound addition measured after 30 mins by autoradiography in presence of 10 mM GlyT1 substrate glycine relative to control. Type of data set: tissue-based. The note with it: tested as the 125I-labelled form. In a few lines:
as §1

For data set [6] the target is unchanged. The data set is described as follows: Binding affinity to GlyT1 in rat brain corpus callosum at 0.03 to 0.04 nM preincubated for 20 mins in binding buffer before compound addition measured after 30 mins by autoradiography in presence of 1 mM GlyT1 substrate glycine relative to control. Type of data set: tissue-based. The note with it: tested as the 125I-labelled form. Summed up: as §1

Data set [7] shares this target. In words: Binding affinity to GlyT1 in rat brain hippocampus at 0.03 to 0.04 nM preincubated for 20 mins in binding buffer before compound addition measured after 30 mins by autoradiography in presence of 0.01 mM NMDA receptor glycine site antagonist L-701,324 relative to control. Type of data set: tissue-based. As to conditions: tested as the 125I-labelled form. In a few lines: as §1

Data set [8] has the same target. The data set is described as follows: Binding affinity to GlyT1 in rat brain cerebral cortex at 0.03 to 0.04 nM preincubated for 20 mins in binding buffer before compound addition measured after 30 mins by autoradiography relative to control. It counts as tissue-based. The note with it: tested as the 125I-labelled form. In a few lines: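 Rat brain sagittal sections (20 µm), 20 min preincubation at 25 °C in Tris-HCl pH 7.5 binding buffer, then [125I] tracer (100 kBq, 0.03–0.04 nM) for 30 min at 25 °C. Nonspecific binding taken with 10 µM unlabeled ligand. Imaging-plate read-out as (PSL−BG)/mm². Mean ± SD, n = 4–5 from at least three rats; Mann–Whitney U-test.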

For data set [9] the target is unchanged. In words: Binding affinity to GlyT1 in rat brain striatum at 0.03 to 0.04 nM preincubated for 20 mins in binding buffer before compound addition measured after 30 mins by autoradiography relative to control. The note with it: tested as the 125I-labelled form. Type of data set: tissue-based.
The target is the same in data set [10]. The data set is described as follows: Binding affinity to GlyT1 in rat brain cerebral cortex at 0.03 to 0.04 nM preincubated for 20 mins in binding buffer before compound addition measured after 30 mins by autoradiography in presence of 10 mM GlyT1 substrate glycine relative to control. Type of data set: tissue-based. The note with it: tested as the 125I-labelled form. Summed up:
as §1

The target is the same in data set [11]. In words: Binding affinity to GlyT1 in rat brain corpus callosum at 0.03 to 0.04 nM preincubated for 20 mins in binding buffer before compound addition measured after 30 mins by autoradiography in presence of 0.01 mM GlyT1 inhibitor HPCP relative to control. Type of data set: tissue-based. As to conditions: tested as the 125I-labelled form. Summed up:
as §1

The test system of the next data set is Liver. In words: Drug uptake in ddY mouse liver at 11.1 kBq, iv after 180 min by gamma counting. The note with it: in vivo, 3 h. Type of data set: ADME, organism-based. In a few lines: (§2)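 Male ddY mice (6 weeks, 30–35 g) were given about 11.1 kBq of [125I]tracer in 0.1 mL i.v. via the tail vein. At each time point the animals were killed and organs dissected, weighed and gamma-counted. Uptake is expressed as % injected dose per gram of tissue, mean ± SD, n = 5–6.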

The subject of data set [12] is Intestine. In words: Drug uptake in ddY mouse intestine at 11.1 kBq, iv after 0.5 min by gamma counting. Type of data set: ADME, organism-based. The note with it: in vivo. In a few lines: (§3)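 Male ddY mice (6 weeks, 30–35 g) received about 11.1 kBq [125I]tracer in 0.1 mL i.v. via tail vein. Killed at set times, organs dissected and weighed, radioactivity gamma counted. Reported as % injected dose/g tissue, mean ± SD, n = 5–6.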

The subject of data set [13] is Intestine. In words: Drug uptake in ddY mouse intestine at 11.1 kBq, iv after 5 min by gamma counting. It counts as ADME, organism-based. The note with it: in vivo. In a few lines:
as §3

Data set [14] relates to Spleen. The data set is described as follows: Drug uptake in ddY mouse spleen at 11.1 kBq, iv after 15 min by gamma counting. Type of data set: ADME, organism-based. As to conditions: in vivo. In a few lines:
as §2

For data set [15], the system named is Spleen. The data set is described as follows: Drug uptake in ddY mouse spleen at 11.1 kBq, iv after 60 min by gamma counting. It counts as ADME, organism-based. As to conditions: in vivo, 1 h. Summed up:
as §2

In data set [16] the test system is Spleen. In words: Drug uptake in ddY mouse spleen at 11.1 kBq, iv after 180 min by gamma counting. Type of data set: ADME, organism-based. The note with it: in vivo, 3 h. In a few lines:
as §2

Data set [17] has as its system Mus musculus. The data set is described as follows: In vivo binding affinity to GlyT1 in ddY mouse brain thalamus at 33.3 kBq, iv after 60 mins in presence of nonradioactive compound 2 mg/kg, iv administered 15 mins prior to compound administration relative to control. Type of data set: functional.
The nature of data set [18]: Lipophilicity, log D of the compound at pH 7.4. It counts as physicochemical. As to conditions: buffer.

Consider `CN1CCCC[C@H]1[C@@H](NC(=O)c1cccc(C(F)(F)F)c1I)c1ccccc1`, for which the Activity turned out to be 122% in data set [1]; 33.2% in data set [2]; 20.5% in data set [4]; 61.2% in data set [5]; 94.1% in data set [6]; 90.9% in [7]. The values for the Activity in data set [10] and in data set [11] were 43.7% and 19.7%, respectively. Moreover, in the data set on Mus musculus [3], the outcome was Active. Besides, the result in [8] and in data set [9] was inactive.

Take `CN1CCCC[C@H]1[C@@H](NC(=O)c1cccc(C(F)(F)F)c1[125I])c1ccccc1`: the Drug uptake is on record as 15.05 % ID/g with Liver; 0.81 % ID/g in the data set on Intestine [12]; 2.47 % ID/g in the data set with Intestine [13]; 5.5 % ID/g with Spleen [14]; 5.86 % ID/g with Spleen [15]; 3.41 % ID/g in the data set on Spleen [16]. The Activity with Mus musculus [17] is given as 58%. The molecule further returned a logD in [18] of 2.86.

The logD is the decadic logarithm of the distribution of all forms, ionised or not, between an organic phase and buffer at a given pH. A low value points to lower lipophilicity.
